Ends that are not written are not given here.

The text below walks through data of PMC3112262 (The Journal of surgical research, 2011).

For data set [1], the system named is human pleural mesothelial cells (CRL-9444). Put plainly: IL-6 ELISA, cytokine-stimulated mesothelial cells. The data set is classed as cell-based. To be noted: for cytokine-induced IL-6 expression, time and dose dependence: 0.1, 1, or 10 ng/mL cytokine, 2, 6, 12, 24 h, triplicate. In short, it runs like this:
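Human pleural mesothelial cells were grown in supplemented Medium199 with 10% FBS and held 24 h in serum-free medium before cytokine (IL-1β or TNF-α) and/or test compound treatment. Media IL-6 was measured by sandwich ELISA at room temperature with 300 rpm shaking and ABTS substrate. Absorbance was read at 405 nm minus 650 nm every 5 min for 50 min. Samples were run in triplicate and normalised to cell number by Hoechst 33342 DNA stain.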
In general terms: ELISA stands for enzyme-linked immunosorbent assay.

Data set [2] deals with hnRNPA0 in mesothelial cells. As to the kind of experiment: Western blot, hnRNPA0 phosphorylation. To be noted: 1 ng/ml IL-1β. It is filed as cell-based, human. An outline of the steps: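 Human pleural mesothelial cell line grown to confluence, serum-starved 24 h, then given 1 ng/ml IL-1β with or without test compound (1000 or 3000 µM), added together, for 6 and 12 h. Lysed in urea/phosphatase-inhibitor buffer. 20 µg protein run on 12% gels, probed for phospho-hnRNPA0 (Ser84) and β-actin, detected by infrared imaging. Band intensity normalized to β-actin.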
(In western blotting, separated proteins are transferred to a membrane and probed.)

In data set [3] the test system is MK2. To be noted: ref [35]; cited from earlier work.
In data set [4] the test system is HSPB1 in human keloid fibroblasts. To be noted: ref [36]; cited from earlier work.
Data set [5] deals with kinase. To be noted: cited from earlier work.
The conditions of data set [6]: effect of the CPP sequence; ref [37]; cited from earlier work.
Data set [7] deals with mesothelial cells. To be noted: ref [37]; cited from earlier work.
For data set [8], the system named is rat colon anastomosis. As to the kind of experiment: Anastomotic healing: hydroxyproline assay. It is filed as in vivo. To be noted: single treatment at surgery, both time points (4 and 10 days).
The conditions of data set [9]: rat.
For data set [10], the system named is rat colon anastomosis. To be noted: in vivo.
Data set [11] concerns the target human recombinant MK2 (h) (Homo sapiens, UniProt P49137). Put plainly: Radiometric MK2 kinase inhibition. It is filed as biochemical.

Sequence of human recombinant MK2 (h) (P49137 whole entry): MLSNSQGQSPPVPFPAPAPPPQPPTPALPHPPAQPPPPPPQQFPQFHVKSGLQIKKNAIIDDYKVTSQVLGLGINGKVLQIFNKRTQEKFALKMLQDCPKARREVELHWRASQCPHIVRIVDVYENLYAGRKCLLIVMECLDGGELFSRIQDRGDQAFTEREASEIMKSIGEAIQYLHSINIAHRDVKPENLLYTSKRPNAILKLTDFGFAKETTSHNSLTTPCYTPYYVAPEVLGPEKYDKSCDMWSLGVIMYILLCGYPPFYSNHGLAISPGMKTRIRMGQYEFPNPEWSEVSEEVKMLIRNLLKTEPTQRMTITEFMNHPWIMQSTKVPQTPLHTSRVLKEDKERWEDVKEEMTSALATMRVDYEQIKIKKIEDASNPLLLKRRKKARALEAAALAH

As for “IL-1β: interleukin-1β (Peprotech), stimulating cytokine”, the “IL-6 expression after six hours, all three concentrations” value in data set [1] (0.1, 1, 10 ng/mL IL-1β, 6 h) is given as “significantly increased IL-6 expression after six hours (p<0.05)”. Besides, the “cytokine-induced IL-6 expression, time and dose dependence” value in [1] is “increased IL-6 expression in a time- and dose-dependent manner”. The “IL-6 expression at 24 hours, two higher concentrations” value in [1] (1 and 10 ng/mL IL-1β, 24 h) was “induced similar levels of IL-6 expression”. Besides, in data set [2] (6 h, compared to controls, normalized to β-actin), the “upregulation of phosphorylated hnRNPA0” value is on record as 2 fold. Further, the “phosphorylation of hnRNPA0 at 12 hours” value in data set [2] (12 h) is reported as “no longer upregulates the phosphorylation of hnRNPA0”.
As for “KKKALNRQLGVAA [Hayess and Benndorf peptide]”, the “MK2 activity in vitro” value in [3] is given as “does inhibit MK2 activity in vitro”.
Turning to TNF-α, the “IL-6 expression, 0.1 ng/mL” value in data set [1] (0.1 ng/mL TNF-α) was “rarely produced significant increases in IL-6”. Besides, the “IL-6 expression, 1 ng/mL” value in [1] (1 ng/mL TNF-α, versus untreated control) was “did not always significantly upregulate IL-6 expression above the untreated control”. In addition, in data set [1], the “cytokine-induced IL-6 expression, time and dose dependence” value is “increased IL-6 expression in a time- and dose-dependent manner”. The “IL-6 induction potency relative to IL-1β” value in [1] (excluding 24-hour time point for the highest TNF-α dose) was “less potent inducer of IL-6 expression than IL-1β”.
Consider WLRRIKAWLRRIKALNRQLGVAA, for which the HSPB1 phosphorylation entry in data set [4] is “inhibited HSPB1 phosphorylation in human keloid fibroblasts”. Besides, the kinase specificity entry in data set [5] (effect of the CPP sequence, ref [37]) is listed as “dramatically decreased the kinase specificity of the peptide”. Besides, the toxicity result in [6] is on record as “increased its associated toxicity”.
In the case of YARAAARQARA, the “peptide specificity conferred by the CPP” value in [5] (ref [38]) is recorded as “maximizes peptide specificity”.
In general, IC50 refers to the concentration at which inhibition is half-maximal. As to YARAAARQARAKALARQLGVAA-NH2 [MMI-0100], the “highest concentration used versus toxic dose for mesothelial cells” value in [7] was “well below the toxic dose for mesothelial cells”. For the same substance, in data set [8], the “intestinal hydroxyproline content in words” value is reported as “did not significantly affect rat weight gain, anastomosis bursting pressure or intestinal hydroxyproline (OHP) content at either time point”. Further, the “in vivo side effects” value in [9] was “no obvious in vivo side effects”. Further, in data set [9] (in vivo), the “animals lost from the treatment group” value is reported as “One animal was lost” and the complications of anastomosis entry was “did not cause any of these complications”. Further, the “anastomosis bursting pressure in words” value in data set [10] was “did not significantly affect rat weight gain, anastomosis bursting pressure”. In data set [11], the IC50 amounted to 22 µM.
